This note sets out measurements from ChEMBL document CHEMBL1914453, “1,1-Diarylalkenes as anticancer agents: dual inhibitors of tubulin polymerization and phosphodiesterase 4” (Bioorg Med Chem, 2011).

Bounds are passed on as bounds.

Data set [1] in a line: Solubility of the compound at pH 7.4 after 4 hrs by UV-Vis spectrophotometry. The format is physicochemical. The following applies: buffer. In short, it runs like this: (§1)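 A suspension of about 1 mg/mL (0.5 mL) in pH 5.0 or pH 7.4 buffer was stirred at 400 rpm for 4 h and then filtered. Concentration was determined by UV-vis plate reading (200–400 nm) against standard curves for each compound. Replicate measurements were made at pH 5.0.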

The nature of data set [2]: Inhibition of tubulin polymerization at 10 uM after 60 mins by spectrophotometry.
For another data set, the target named is Phosphodiesterase 4 (Homo sapiens, UniProt P27815+Q08499+Q07343+Q08493). The data set is described as follows: Inhibition of human PDE4 expressed in U937 cells using [3H]cAMP as substrate after 30 mins. The note with it: u-937. In short, it runs like this: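 PDE4 was purified from U937 human monocytic cells by gel filtration. Reactions ran in 50 mM Tris–HCl pH 7.5 with 5 mM MgCl₂, 1 µM cAMP and 10 nM [³H]-cAMP for 30 min at 30 °C. They were stopped by boiling, treated with snake venom (1 mg/ml) and separated on ion-exchange resin. Substrate consumption stayed below 15%. IC50 values are means of at least three determinations, with SEM.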

For data set [3], the system named is HCT-116. Briefly: Cytotoxicity against human HCT116 cells assessed as reduction of [3H]thymidine incorporation after 72 hrs by scintillation counting. It counts as functional, cell-based. In short, it runs like this: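 HCT-116 cells were seeded 24 h before compound and treated with serial dilutions in triplicate for 72 h at 37 °C. [³H]thymidine (1 µCi per well) was added for the last 6 h, and incorporation was read by scintillation counting. IC50 came from nonlinear sigmoidal regression (top 100%, bottom 0%, variable slope). Values are means of at least three independent determinations, with SEM from the individual IC50s.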
For orientation: Incorporation of labelled thymidine or its analogues reports DNA synthesis.

Data set [4] in a line: Inhibition of tubulin polymerization at 5 uM after 60 mins by spectrophotometry.
Data set [5] in a line: Solubility of the compound at pH 5 after 4 hrs by UV-Vis spectrophotometry. The note with it: buffer. The format is physicochemical. The method, boiled down: as §1
For the next data set, the system named is PBMC. Briefly: Inhibition of LPS-induced TNFalpha production in human PBMC preincubated 1 hr prior to LPS stimulation measured after 18 to 20 hrs by ELISA. The format is functional, cell-based. The method, boiled down:
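PBMC were isolated by Ficoll-Hypaque density centrifugation and plated at 2 × 10⁵ cells in triplicate. Compounds in DMSO (0.25% final) were added 1 h before stimulation with LPS from S. abortus equi at 1 ng/ml. After 18–20 h at 37 °C in 5% CO₂, supernatant TNF-α was measured by ELISA. IC50 values are means of at least three determinations.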
On the technique in general: ELISA stands for enzyme-linked immunosorbent assay.

In data set [6] the test system is Plasma. Briefly: Stability in human plasma assessed as formation of (E/Z)-3-(3-Amino-4-methoxyphenyl)-3-(3-ethoxy-4- methoxyphenyl)acrylonitrile by LC-MS/MS analysis. The format is ADME, cell-free. The method, boiled down:
(§2)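 Analogs were incubated in human plasma at 37 °C and sampled at 0, 0.5, 1, 2, 3, 4, 6, 8 and 24 h. Samples were quenched in acetonitrile with 0.1% formic acid and internal standard, centrifuged, and analysed by LC–MS/MS in MRM mode on a C18 monolithic column with an aqueous acetonitrile/0.1% formic acid gradient. Percentage remaining was taken from analyte/IS peak-area ratios relative to time zero.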

The subject of data set [7] is HCT-116. The data set is described as follows: Antitumor activity against human HCT116 cells xenografted in SCID mouse assessed as tumor growth inhibition at 20 mg/kg, ip once daily measured twice weekly relative to control. The following applies: HCT-116, ip, 24 h, read-out: GI. (In general: A xenograft is tissue or cells of one species grown in another, often human tumour cells in immunodeficient mice.)

Data set [8] can be described thus: Stability in human plasma assessed as half life by LC-MS/MS analysis. It counts as ADME, cell-free. The method, boiled down:
as §2

A further data set deals with Mus musculus. The data set is described as follows: Toxicity in SCID mouse xenografted with human HCT116 cells assessed as reduction in body weight at 20 mg/kg, ip once daily measured after day 19 relative to control. It counts as organism-based, HCT-116. More on the design: dose 20 mg/kg, route intraperitoneal; scale not given: the % may be the effect or the level left. The note with it: in vivo. In short, it runs like this: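 SCID mice carrying s.c. HCT-116 tumors were dosed ip at 20 mg/kg once daily in CMC-Tween vehicle (0.5% carboxymethylcellulose, 0.25% Tween 80) from day 8. Health was monitored daily and body weights were compared with the vehicle group.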

Data set [9] can be described thus: Ratio of IC50 for human PDE4 expressed in U937 cells to IC50 for human HCT116 cells. Also noted: species or system HCT-116.
Data set [10] relates to HCT-116. Briefly: Antitumor activity against human HCT116 cells xenografted in SCID mouse assessed as reduction in tumor volume at 20 mg/kg, ip qd measured twice weekly relative to control. It counts as functional. Also noted: scale not given: the % may be the effect or the level left. The note with it: route intraperitoneal. The method, boiled down: (§3)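 Female SCID mice, 6–8 weeks old, inoculated s.c. in the right hind leg with 2 × 10⁶ HCT-116 cells in sterile PBS. On day 8, mice with 75–125 mm³ tumors were randomized and dosed ip in CMC-Tween vehicle (0.5% carboxymethylcellulose, 0.25% Tween 80 in water). Tumors were measured twice weekly by caliper, volume W² × L / 2, and compared with vehicle.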

Data set [11] relates to HCT-116. Briefly: Antitumor activity against human HCT116 cells xenografted in SCID mouse assessed as tumor growth inhibition at 5 mg/kg, ip once every 4 days measured twice weekly relative to control. It counts as functional. The following applies: HCT-116, ip, 96 h, route intraperitoneal, read-out: GI. The method, boiled down: as §3
Data set [12] relates to Plasma. The data set is described as follows: Stability in human plasma assessed as formation of (E/Z)-3-(3-Ethoxy-4-methoxyphenyl)-3-(3-hydroxy-4- methoxyphenyl)acrylonitrile […] by LC-MS/MS analysis. It counts as ADME, cell-free. The note with it: 20 min.

One may read the solubility as the concentration that dissolves in the medium under given conditions. By inhibition is commonly meant the share of the control response that was lost under treatment. Usually IC50 stands for the concentration needed to halve the response being measured. With `CCOc1cc(C(=CC#N)c2ccc(OC)c(N)c2)ccc1OC`, the solubility at 4 h in data set [1] and in data set [5] was under 0.003 mg/mL throughout. In addition, the inhibition amounted to 76% in data set [2] and 65% in data set [4]. The IC50 is 0.047 µM on Phosphodiesterase 4, 0.019 µM in the data set on HCT-116 [3] and 0.031 µM in the data set on PBMC.

What is called half-life is the time in which the quantity being followed falls by half. As for `CCOc1cc(C(=CC#N)c2ccc(OC)c(NC(=O)CN)c2)ccc1OC.Cl`, the Stability result in the data set on Plasma [6] is given as “Stable”. In the data set with HCT-116 [7], the inhibition in vivo at 20 mg/kg worked out at 64%. The values for the solubility at 4 h in data set [1] and in [5] were 0.205 mg/mL and 0.356 mg/mL, respectively. In addition, the half-life in [8] is 56 h. In addition, the results for the inhibition in [2] and in data set [4] were 70% and 59%, respectively. The Activity in the data set with Mus musculus came to 15%. Moreover, the figures for the IC50 against Phosphodiesterase 4, in the data set with HCT-116 [3] and in the data set on PBMC were 0.4 µM, 0.093 µM and 0.031 µM, respectively.

Regarding `COc1cc(OC)cc(C(=C(C)C)c2ccc(OC)c(O)c2)c1`, in data set [9], the “Ratio IC50” value is 10. The values for the IC50 against Phosphodiesterase 4, with HCT-116 [3] and with PBMC were over 10 µM, 0.97 µM and 7 µM, respectively.

Take `CCOc1cc(C(=CC#N)c2cc(OC)cc(OC)c2)ccc1OC`: the inhibition in data set [2] worked out at 59%; in data set [4], 48%. Also, in the data set with HCT-116 [10], the Activity is on record as 16%. For the same molecule, the IC50 against Phosphodiesterase 4 was 0.054 µM; in the data set on HCT-116 [3] it was 0.034 µM; in the data set on PBMC, 0.043 µM.

Turning to `CCc1c2c(nc3ccc(OC(=O)N4CCC(N5CCCCC5)CC4)cc13)-c1cc3c(c(=O)n1C2)COC(=O)[C@]3(O)CC` [IRINOTECAN], the inhibition in vivo at 5 mg/kg with HCT-116 [11] came to 85%.

Take `CCOc1cc(C(=CC#N)c2ccc(OC)c(OC(=O)[C@@H](N)C(C)C)c2)ccc1OC.Cl`: in the data set with Plasma [12], the Stability result is recorded as “Unstable”. Also, the figures for the IC50 at Phosphodiesterase 4, in the data set with HCT-116 [3] and in the data set on PBMC were 0.12 µM, 0.022 µM and 0.067 µM, respectively.

In the case of `CCOc1cc(C(=CC#N)c2ccc(OC)c(NC(=O)[C@H](C)N)c2)ccc1OC.Cl`, the Stability result in the data set with Plasma [6] is “Stable”. In addition, the figures for the solubility at 4 h in data set [1] and in [5] were 0.405 mg/mL and 1.04 mg/mL, respectively. Further, in data set [8], the half-life is 27 h. The IC50 against Phosphodiesterase 4 stood at 0.15 µM; in the data set on HCT-116 [3], 0.04 µM; in the data set with PBMC, 0.027 µM.
